Consider 40 compounds from ChEMBL document CHEMBL1146850, “Dithiocarbamic acid esters as anticancer agent. Part 1: 4-substituted-piperazine-1-carbodithioic acid 3-cyano-3,3-diphenyl-propyl esters” (Bioorg Med Chem Lett, 2006).

Series [1] has as its system HL-60. As to the kind of experiment: Antiproliferative activity against human HL60 cells at 33 uM by MTT assay. Type of series: functional. In short, it runs like this:
(§1)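 HL-60 cells kept in RPMI-1640 with 10% FBS, penicillin 100 U/mL and streptomycin at 37 °C under humidified CO2. Exponentially growing cells seeded at 1–2.5 × 10^4 cells/mL. Compound added after 24 h, with medium-only controls. Exposure 48 h, then viable cells read by MTT at 570 nm absorbance. Screened at four concentrations, with single-concentration data given at 33.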
For orientation: Tetrazolium assays rely on reduction of a dye to a coloured formazan, in cell work by metabolically active cells.

Series [2] deals with Bel-7402. In words: Antiproliferative activity against human Bel7402 cells at 33 uM by SRB assay. The format is functional. The procedure, abridged:
(§2)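 Bel-7402 cells kept in RPMI-1640 with 10% FBS, penicillin 100 U/mL and streptomycin at 37 °C under humidified CO2. Exponentially growing cells seeded at 1–2.5 × 10^4 cells/mL. Compound added 24 h later, with medium only for controls. Incubation 48 h, then viable cells counted by SRB. Screened at four concentrations, with single-concentration data given at 33.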
(In SRB staining, fixed cells bind dye roughly in proportion to their protein.)

The test system of series [3] is HL-60. As to the kind of experiment: Antiproliferative activity against human HL60 cells by MTT assay. The format is functional, cell-based. In short, it runs like this: as §1
For series [4], the system named is Bel-7402. In words: Antiproliferative activity against human Bel7402 cells by SRB assay. Type of series: functional, cell-based. In short, it runs like this: as §2
Series [5] concerns Rattus norvegicus. In words: Toxicity in rat at 10 g/kg after 10 days. The settings on record: in vivo, 10000 mg/kg, 240 h.
In series [6] the test system is CCRF S-180. As to the kind of experiment: Antiproliferative activity against mouse S180 cells. Type of series: functional.
For series [7], the system named is Rattus norvegicus. As to the kind of experiment: Toxicity in rat at 10 g/kg after 10 days assessed as change in body weight relative to control. The settings on record: in vivo, 10000 mg/kg, 240 h.
Series [8] has as its system H22. In words: Antiproliferative activity against mouse H22 cells. The format is functional.
For series [9], the system named is BGC-823. In words: Antiproliferative activity against human BGC823 cells implanted in nude mouse. The format is functional.

For `N#CC(CCSC(=S)N1CCN(c2ncccn2)CC1)(c1ccccc1)c1ccccc1`, the inhibition at 33 µM in series [1] is 24.2%; in [2] it was 33.2%.

For `CN1CCN(C(=S)SCCC(C#N)(c2ccccc2)c2ccccc2)CC1`, the figures for the inhibition at 33 µM in series [1] and in [2] were 79% and 75.2%, respectively. In addition, the concentration for half-maximal inhibition (IC50) amounted to 9.9 µM in series [3] and 27.1 µM in series [4].

For `N#CC(CCSC(=S)N1CCN(C(=O)CCBr)CC1)(c1ccccc1)c1ccccc1`, the inhibition at 33 µM in series [1] is 82.2%; in [2], 23.4%.

With `N#CC(CCSC(=S)N1CCN(S(=O)(=O)c2c(Cl)cccc2Cl)CC1)(c1ccccc1)c1ccccc1`, the inhibition at 33 µM in series [1] and in [2] was 0% throughout.

In the case of `N#CC(CCSC(=S)N1CCNCC1)(c1ccccc1)c1ccccc1`, the inhibition at 33 µM is 98.7% in series [1] and 95.5% in series [2]. Besides, the IC50 in [3] was determined as 5.3 µM; in series [4] it was 11.5 µM.

Take `N#CC(CCSC(=S)N1CCN(S(=O)(=O)c2ccc(F)cc2)CC1)(c1ccccc1)c1ccccc1`: the inhibition at 33 µM in [1] was determined as 0%; in series [2], 9.7%.

In the case of `CCCCCCN1CCN(C(=S)SCCC(C#N)(c2ccccc2)c2ccccc2)CC1`, the inhibition at 33 µM in [1] was 2.57%; in [2] it was 12.7%.

For the compound `N#CC(CCSC(=S)N1CCN(S(=O)(=O)c2ccccc2)CC1)(c1ccccc1)c1ccccc1`, the inhibition at 33 µM in [1] and in series [2] was 0% throughout.

As for `N#CC(CCSC(=S)N1CCN(c2ccccc2Cl)CC1)(c1ccccc1)c1ccccc1`, the inhibition at 33 µM in series [1] and in series [2] was 0% each time.

In the case of `N#CC(CCSC(=S)N1CCN(S(=O)(=O)c2cccc([N+](=O)[O-])c2)CC1)(c1ccccc1)c1ccccc1`, the inhibition at 33 µM in series [1] was 0%; in [2], 5.5%.

As to `N#CC(CCSC(=S)N1CCN(C(c2ccccc2)c2ccc(Cl)cc2)CC1)(c1ccccc1)c1ccccc1` (centres undefined), the values for the inhibition at 33 µM in series [1] and in [2] were 2.7% and 18%, respectively.

Turning to `COc1cccc(N2CCN(C(=S)SCCC(C#N)(c3ccccc3)c3ccccc3)CC2)c1`, the inhibition at 33 µM in series [1] turned out to be 9.8%; in series [2] it was 15.5%.

Turning to `N#CC(CCSC(=S)N1CCN(C(=O)CCCl)CC1)(c1ccccc1)c1ccccc1`, the values for the inhibition at 33 µM in series [1] and in series [2] were 43.3% and 22%, respectively.

In the case of `N#CC(CCSC(=S)N1CCN(c2cccc(C(F)(F)F)c2)CC1)(c1ccccc1)c1ccccc1`, the inhibition at 33 µM in series [1] came out at 8.5%; in series [2], 26.3%.

Regarding `CS(=O)(=O)N1CCN(C(=S)SCCC(C#N)(c2ccccc2)c2ccccc2)CC1`, the inhibition at 33 µM in [1] is 24.9%; in series [2], 13.4%.

For the compound `N#CC(CCSC(=S)N1CCN(c2ccc(Cl)c(Cl)c2)CC1)(c1ccccc1)c1ccccc1`, the inhibition at 33 µM in [1] was 0.7%; in series [2], 23.3%.

As for `N#CC(CCSC(=S)N1CCN(c2ccccc2)CC1)(c1ccccc1)c1ccccc1`, the results for the inhibition at 33 µM in [1] and in series [2] were 10.5% and 0%, respectively.

`N#CC(CCSC(=S)N1CCN(c2ccccc2F)CC1)(c1ccccc1)c1ccccc1`: the inhibition at 33 µM in series [1] worked out at 0%; in series [2] it was 4.3%.

In the case of `CS(=O)(=O)OCCC(=O)N1CCN(C(=S)SCCC(C#N)(c2ccccc2)c2ccccc2)CC1`, the inhibition at 33 µM turned out to be 0% in [1] and 1.09% in [2].

`N#CC(CCSC(=S)N1CCN(Cc2ccc3c(c2)OCO3)CC1)(c1ccccc1)c1ccccc1`: the inhibition at 33 µM was determined as 0% in series [1] and 16.6% in [2].

`Cc1ccccc1N1CCN(C(=S)SCCC(C#N)(c2ccccc2)c2ccccc2)CC1`: the inhibition at 33 µM in series [1] and in series [2] was 0% throughout.

For the compound `N#CC(CCSC(=S)N1CCN(c2ccc([N+](=O)[O-])cc2)CC1)(c1ccccc1)c1ccccc1`, the inhibition at 33 µM in [1] worked out at 7.8%; in series [2] it was 2.2%.

As to `N#CC(CCSC(=S)N1CCN(c2ccccn2)CC1)(c1ccccc1)c1ccccc1`, the inhibition at 33 µM in series [1] came to 31.8%; in series [2] it was 22.6%.

With `N#CC(CCSC(=S)N1CCN(S(=O)(=O)c2cccc(C(F)(F)F)c2)CC1)(c1ccccc1)c1ccccc1`, the inhibition at 33 µM in series [1] and in [2] was 0% throughout.

On to `N#CC(CCSC(=S)N1CCN(c2cccc(Cl)c2)CC1)(c1ccccc1)c1ccccc1`, for which the inhibition at 33 µM in series [1] is 4.2%; in series [2], 0%.

As for `CCCCN1CCN(C(=S)SCCC(C#N)(c2ccccc2)c2ccccc2)CC1`, the inhibition at 33 µM is -13.5% in series [1] and 11% in series [2].

In the case of `N#CC(CCSC(=S)N1CCN(CCCl)CC1)(c1ccccc1)c1ccccc1`, the figures for the inhibition at 33 µM in [1] and in [2] were 53.6% and 28.7%, respectively.

For the compound `N#CC(CCSC(=S)N1CCN(CCO)CC1)(c1ccccc1)c1ccccc1`, the values for the inhibition at 33 µM in [1] and in series [2] were 92.5% and 57.7%, respectively. In addition, the IC50 worked out at 24.5 µM in series [3] and 11.7 µM in series [4].

Regarding `COc1ccc(S(=O)(=O)N2CCN(C(=S)SCCC(C#N)(c3ccccc3)c3ccccc3)CC2)cc1`, the inhibition at 33 µM came to 1.5% in [1] and 5.4% in [2].

For `CCN1CCN(C(=S)SCCC(C#N)(c2ccccc2)c2ccccc2)CC1`, the inhibition at 33 µM in [1] is -7.81%; in [2], 4.97%.

On to `N#CC(CCSC(=S)N1CCN(C(=O)c2ccco2)CC1)(c1ccccc1)c1ccccc1`, for which the inhibition at 33 µM in [1] came out at 30.4%; in series [2], 17.7%.

As to `CCOC(=O)N1CCN(C(=S)SCCC(C#N)(c2ccccc2)c2ccccc2)CC1`, the inhibition at 33 µM in [1] amounted to 0%; in series [2], 35%.

Regarding `N#CC(CCSC(=S)N1CCN(S(=O)(=O)c2ccccc2[N+](=O)[O-])CC1)(c1ccccc1)c1ccccc1`, the inhibition at 33 µM in series [1] and in series [2] was 0% each time.

On to `CN1CCN(C(=S)SCCC(C#N)(c2ccccc2)c2ccccc2)CC1.Cl`, for which the Activity result in [5] is “Not Active”; in [6], 46.4%; in series [7] it was “Not Active”; in series [8] it was 39.3%; in series [9] it was 18.1%.

As to `Cc1ccc(Cl)cc1N1CCN(C(=S)SCCC(C#N)(c2ccccc2)c2ccccc2)CC1`, the values for the inhibition at 33 µM in series [1] and in series [2] were 0% and 14.6%, respectively.

`COc1ccccc1N1CCN(C(=S)SCCC(C#N)(c2ccccc2)c2ccccc2)CC1`: the inhibition at 33 µM turned out to be 4.8% in [1] and 0% in series [2].

As for `N#CC(CCSC(=S)N1CCN(Cc2ccccc2)CC1)(c1ccccc1)c1ccccc1`, the inhibition at 33 µM in series [1] was 12.5%; in [2], 4.7%.

Regarding `COc1ccc(N2CCN(C(=S)SCCC(C#N)(c3ccccc3)c3ccccc3)CC2)cc1`, the inhibition at 33 µM in series [1] came out at 8.5%; in [2], 14.9%.

Take `N#CC(CCSC(=S)N1CCN(c2ccc(F)cc2)CC1)(c1ccccc1)c1ccccc1`: the inhibition at 33 µM in [1] was found to be 0%; in series [2], 15.9%.

Regarding `N#CC(CCSC(=S)N1CCN(S(=O)(=O)c2ccc([N+](=O)[O-])cc2)CC1)(c1ccccc1)c1ccccc1`, the inhibition at 33 µM worked out at 0% in series [1] and 0.2% in series [2].

A word on the inhibition: it is the change of the read-out against control, counted positive when it falls. As usually defined, the IC50 is the concentration needed to halve the response being measured. Read a low IC50 as greater potency.
